Blank lines part the entries; values can stand above or below the compound they belong to. The source made the active and inactive calls. The calls are words filed in the database; no cut-off is given here.
Assays:
[1] = tested on: U-937; assay: Antitumor activity against human U937 cells after 24 to 48 hrs by MTT assay; assay type: functional, cell-based
Summary of the method: (§1)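 MTT read-out. Cells grown at 37 °C in DMEM with 10 mM glucose, 10% fetal calf serum, penicillin/streptomycin and 2 mmol/L glutamine. Seeded at 10^5 cells per well and left 24 h to attach, then compound added over a range of concentrations and cells grown 24 or 48 h. MTT at 1 mg/mL for 2 h at 37 °C in the dark, formazan dissolved in DMSO, OD read at 550 nm. Values are % of vehicle control (0.5% DMSO); IC50 by linear and polynomial regression; triplicate.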

[2] = Antitumor activity against human MDA231 cells after 24 to 48 hrs by MTT assay; assay type: functional, cell-based; settings: MDA-MB-231; summary of the method: as §1
[3] = tested on: SW-620; assay: Antitumor activity against human SW620 cells after 24 to 48 hrs by MTT assay; assay type: functional, cell-based; summary of the method: as §1
[4] = tested on: Caco-2; assay: Selectivity index, ratio IC50 for undifferentiated human Caco2 cells to IC50 for differentiated human Caco2 cells; assay type: functional
Summary of the method: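 Ratio of MTT IC50 in undifferentiated to differentiated Caco-2 cells. MTT conditions: 24 or 48 h exposure, formazan dissolved in DMSO, read at 550 nm, IC50 by regression, triplicate.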

[5] = tested on: MDA-MB-435; assay: Antitumor activity against human MDA-MB-435 cells after 24 to 48 hrs by MTT assay; assay type: functional, cell-based
Summary of the method: as §1, with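 “nm.” for “nm. Values are % of vehicle control (0.5% DMSO); IC50 by linear and polynomial regression; triplicate.”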

[6] = Antitumor activity against human IGROV cells after 24 to 48 hrs by MTT assay; assay type: functional, cell-based
Summary of the method: as §1, with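 “nm.” for “nm. Values are % of vehicle control (0.5% DMSO); IC50 by linear and polynomial regression; triplicate.”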

[7] = tested on: SNB-19; assay: Antitumor activity against human SNB19 cells after 24 to 48 hrs by MTT assay; assay type: functional, cell-based; summary of the method: as §1
[8] = tested on: SF-295; assay: Antitumor activity against human SF295 cells after 24 to 48 hrs by MTT assay; assay type: functional, cell-based; summary of the method: as §1
[9] = tested on: SK-MEL-28; assay: Antitumor activity against human SK-MEL-28 cells after 24 to 48 hrs by MTT assay; assay type: functional, cell-based; summary of the method: as §1
[10] = tested on: HT-29; assay: Antitumor activity against human HT-29 cells after 24 to 48 hrs by MTT assay; assay type: functional, cell-based; summary of the method: as §1
[11] = tested on: Caco-2; assay: Antitumor activity against human undifferentiated Caco2 cells after 24 to 48 hrs by MTT assay; assay type: functional, cell-based; summary of the method: as §1
[12] = tested on: COLO 205; assay: Antitumor activity against human COLO205 cells after 24 to 48 hrs by MTT assay; assay type: functional, cell-based; summary of the method: as §1
[13] = tested on: Caco-2; assay: Antitumor activity against human differentiated Caco2 cells after 24 to 48 hrs by MTT assay; assay type: cell-based; summary of the method: as §1
[14] = tested on: MCF7; assay: Drug uptake in human MCF7 cells assessed as nuclear localization at 50 nM after 30 mins by confocal microscopic analysis; assay type: ADME, cell-based; settings: mcf7, 0.5 h, 0.05 µM
Summary of the method: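 Imaging in MCF-7 cells by confocal microscopy with 50 nM labeled compound. Cells fixed in paraformaldehyde for 30 min at 4 °C, permeabilized with Triton X-100 for 30 min at 4 °C, and nuclei stained with Hoechst 33342. Images taken with a 63× oil objective.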

[15] = tested on: Nucleic Acid; assay: Binding affinity to poly(dG-dC).poly(dG-dC) DNA assessed as compound/DNA complex formation at 1 mM by STD NMR spectrophotometric analysis; assay type: nucleic-acid assay
Summary of the method: (§2)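 Ligand at 1.0 mM with poly(dG-dC)·poly(dG-dC) at 50 μM (as phosphate groups), a 20:1 ligand excess, in H2O/D2O 9:1 with 100 mM phosphate-buffered saline, pH 7.1. Water suppressed by DPFGSE. STD effects taken relative to a reference spectrum with off-resonance saturation at δ −16 ppm, 2 s saturation, typically 512 scans. WaterLOGSY spectra recorded with and without DNA.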

[16] = tested on: Caco-2; assay: Induction of cyclin A expression in human Caco2 cells at 1 uM after 48 hrs by Western blot analysis; assay type: functional
Summary of the method: (§3)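 Caco-2 cells treated for 48 h (1 or 5 μM for Hsp27; 1 μM for cyclin A). Lysed in ice-cold 50 mM Tris, 150 mM NaCl, 10 mM EDTA, 1% Triton with protease inhibitors. Equal protein run on 8–12% SDS-PAGE and transferred to nitrocellulose. Primary antibody overnight in TBS/Tween/1% milk, then HRP secondary; bands detected by ECL.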

[17] = tested on: Caco-2; assay: Cell cycle arrest in human Caco2 cells assessed as accumulation at S phase at 1 uM after 48 hrs by propidium iodide staining based flow cytometric analysis (reference value: 36%); assay type: functional
[18] = Cardiotoxicity in rat H9c2 cells assessed as cell viability at 1 uM up to 120 hrs by MTT assay; assay type: toxicity, cell-based; settings: read-out: Activity
Summary of the method: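 Rat H9C2 cardiomyoblasts, passages 4–10, grown at 37 °C in DMEM with FBS, glutamine and penicillin/streptomycin. Plated at 2000 cells/well in quadruplicate and given compound at 1 μM for the indicated times. MTT reagent added for 2 h in the incubator, then absorbance read at 570 nm. Data are mean ± SD.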

[19] = tested on: Caco-2; assay: Increase in Hsp27 protein expression in human Caco2 cells at 1 uM after 48 hrs by Western blot analysis; assay type: functional, cell-based; summary of the method: as §3
[20] = tested on: Nucleic Acid; assay: Binding affinity to poly(dG-dC).poly(dG-dC) DNA assessed as compound/DNA complex formation at 1 mM by WaterLOGSY NMR spectrophotometric analysis; assay type: nucleic-acid assay; summary of the method: as §2
[21] = tested on: Nucleic Acid; assay: Binding affinity to DNA assessed as binding mode index by measuring aromatic signals by DF-STD spectrophotometric analysis; assay type: nucleic-acid assay
Summary of the method: (§4)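 DF-STD NMR on poly(dG-dC)·poly(dG-dC) in H2O/D2O 9:1 with 100 mM phosphate-buffered saline, pH 7.1. Ligand 1.0 mM; DNA 50 μM as phosphate (20:1 ligand excess). Saturation is centred on the aromatic or low-field aliphatic region for 2 s, with a reference off-resonance at δ −16 ppm and 512 scans. The binding mode index is the relative response of ligand protons to base versus sugar/backbone saturation.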

[22] = tested on: Caco-2; assay: […] of cell differentiation in human Caco2 cells assessed as increase in ALP activity at 10 uM after 48 hrs; assay type: functional; design: scale not given: the % may be the effect or the level left
Summary of the method: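 Caco-2 cells cultured 48 h with 0, 1, 5 or 10 μM compound. Attached and floating cells washed and lysed in 0.25% sodium deoxycholate. ALP activity measured with a diagnostic ALP reagent and protein by Bradford microassay. Activity expressed as units per mg protein, as a differentiation marker.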

[23] = tested on: Caco-2; assay: Increase in Hsp27 protein expression in human Caco2 cells at 5 uM after 48 hrs by Western blot analysis; assay type: functional, cell-based; summary of the method: as §3
[24] = tested on: Caco-2; assay: Cell cycle arrest in human Caco2 cells assessed as accumulation at G2/M phase at 1 uM after 48 hrs by propidium iodide staining based flow cytometric analysis (reference value: 21%); assay type: functional
[25] = tested on: MCF7; assay: Cytotoxicity against human MCF7 cells; assay type: functional, cell-based; summary of the method: as §1
[26] = tested on: Nucleic Acid; assay: Binding affinity to DNA assessed as binding mode index by measuring aliphatic signals by DF-STD spectrophotometric analysis; assay type: nucleic-acid assay; summary of the method: as §4
[27] = organism: Homo sapiens; assay: Inhibition of human topoisomerase 2-mediated relaxation of supercoiled pBR322 DNA relaxation after 6 mins by agarose gel electrophoresis
[28] = tested on: Caco-2; assay: Cell cycle arrest in human Caco2 cells assessed as accumulation at G1 phase at 1 uM after 48 hrs by propidium iodide staining based flow cytometric analysis (reference value: 42%); assay type: functional

Structure (SMILES): O=C(CO)Nc1csc2c1C(=O)c1ccccc1C2=O
- IC50 [1]: 15.1 µM
- IC50 [2]: 10.1 µM
- IC50 [3]: 18.5 µM

Structure (SMILES): CCCNC(=O)Nc1csc2c1C(=O)c1ccccc1C2=O
- IC50 [1]: 10.1 µM
- IC50 [2]: 9.5 µM
- IC50 [3]: 6.5 µM

Structure (SMILES): O=C(CS)Nc1csc2c1C(=O)c1ccccc1C2=O
- IC50 [1]: 30.1 µM
- IC50 [2]: 13.6 µM
- IC50 [3]: 20.9 µM

Structure (SMILES): O=C1c2ccccc2C(=O)c2c(NC(=O)[C@@H]3CCCN3)csc21
- IC50 [1]: 0.9 µM
- IC50 [2]: 6.7 µM
- IC50 [3]: 5.4 µM

Structure (SMILES): NCCC(=O)Nc1csc2c1C(=O)c1ccccc1C2=O.O=C(O)C(F)(F)F
- Ratio IC50 [4]: 0.43
- IC50 [5]: 0.4 µM
- IC50 [6]: 1.2 µM
- IC50 [7]: 1.6 µM
- IC50 [1]: 1.7 µM
- IC50 [8]: 2.8 µM
- IC50 [9]: 1.5 µM
- IC50 [10]: 0.6 µM
- IC50 [11]: 2.6 µM
- IC50 [12]: 0.4 µM
- IC50 [2]: 3.7 µM
- IC50 [3]: 0.8 µM
- IC50 [13]: 6.1 µM

Structure (SMILES): O=C(CCN1CCOCC1)Nc1csc2c1C(=O)c1ccccc1C2=O
- IC50 [1]: 7.2 µM
- IC50 [2]: 10.1 µM
- IC50 [3]: 20.1 µM

Structure (SMILES): CCN(CC)CCC(=O)Nc1csc2c1C(=O)c1ccccc1C2=O.Cl
- Drug uptake [14]: Active
- Activity [15]: Active
- Activity [16]: inactive
- Activity [17]: 41%
- Ratio IC50 [4]: 0.25
- IC50 [5]: 0.5 µM
- IC50 [6]: 2.5 µM
- viability at 120 h, 1 µM [18]: 74%
- Activity [19]: Active
- Activity [20]: Active
- IC50 [7]: 0.7 µM
- Activity [21]: 1.35
- IC50 [1]: 1.1 µM
- Activity [22]: >180%
- Activity [23]: inactive
- IC50 [8]: 0.6 µM
- Activity [24]: 28%
- IC50 [9]: 0.6 µM
- IC50 [10]: 0.8 µM
- IC50 [11]: 1 µM
- IC50 [25]: 0.5 µM
- Activity [26]: 0.86
- IC50 [12]: 0.9 µM
- IC50 [2]: 2.5 µM
- IC50 [3]: 1.5 µM
- inhibition [27]: Dose-dependent effect
- IC50 [13]: 4.1 µM
- Activity [28]: 29%

The remaining compounds from weak to strong by IC50 [1], led by results:

- IC50 [1]: 23.9 µM
- IC50 [3]: 20.7 µM
Structure (SMILES): O=C(CCS)Nc1csc2c1C(=O)c1ccccc1C2=O
- IC50 [2]: 15.2 µM

- IC50 [1]: 15 µM
- IC50 [3]: 20.3 µM
Structure (SMILES): O=C(CCO)Nc1csc2c1C(=O)c1ccccc1C2=O
- IC50 [2]: 9.2 µM

- IC50 [1]: 4.3 µM
- IC50 [3]: 10.8 µM
Structure (SMILES): O=C(CN1CCOCC1)Nc1csc2c1C(=O)c1ccccc1C2=O
- IC50 [2]: 7.1 µM

Reference: ChEMBL document CHEMBL1799973, “Design, synthesis, and cytotoxic evaluation of acyl derivatives of 3-aminonaphtho[2,3-b]thiophene-4,9-dione, a quinone-based system” (J Med Chem, 2011)
